Screening results: PubChem, Sanford-Burnham Center for Chemical Genomics
SENP8 block-1 – blocks human SENP8 cleavage of Nedd8 substrate; Q96LD8; recombinant SENP8, Nedd8 substrate fluorescence; inhibition, % at 20 µM; 360,000 compounds, 0.64% hits; AID 602440; in the data active means inhibition mostly above about 40%, no sharp cut-off; inactive means mostly below about 27%
CendR NRP1 mod – modulators of CendR peptide binding to human neuropilin-1. O14786. 360,000 compounds, 0.85% hits. FAM-RPARPAR peptide binding to NRP-1, fluorescence polarization. AID 602438. inhibition, % at 25 µM;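 active means inhibition or corrected inhibition above about 18%, plus a signal ratio from 0.5 to 1.5, limit read from the data, passing the limit was not always enough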
SENP8 block-2 – SENP8 protease inhibition; purified SENP8, Z-RLRGG-aminoluciferin cleavage, luminescence; inhibition, % at 10 µM; 330,000 compounds, 1.2% hits; AID 2540; in the data active means inhibition above about 50%
SENP7 block – SENP7 protease inhibition | Q9BQF6 | recombinant SENP7, Z-RLRGG-aminoluciferin luminescence, 40 min | inhibition, % at 5 µM | 330,000 compounds, 1.5% hits | AID 434973;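 active means inhibition above about 50% at the single test dose, limit read from the data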;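 further: plate controls were DMSO with enzyme for no effect and no enzyme buffer wells for full effect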
Target sequence (Q9BQF6 706-1050 limits assumed): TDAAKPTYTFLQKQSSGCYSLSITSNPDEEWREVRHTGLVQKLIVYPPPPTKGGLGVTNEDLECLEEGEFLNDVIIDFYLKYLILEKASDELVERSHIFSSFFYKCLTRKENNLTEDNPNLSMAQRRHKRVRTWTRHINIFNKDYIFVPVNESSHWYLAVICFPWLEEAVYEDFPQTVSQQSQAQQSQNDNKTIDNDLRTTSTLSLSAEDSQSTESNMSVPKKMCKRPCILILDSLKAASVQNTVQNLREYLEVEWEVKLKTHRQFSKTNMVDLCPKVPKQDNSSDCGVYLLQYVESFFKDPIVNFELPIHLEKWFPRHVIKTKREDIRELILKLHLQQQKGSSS
SENP1 inh – SENP1 (human) catalytic domain inhibition; Q9P0U3; recombinant SENP1 catalytic domain, CyPet-SUMO1-YPet FRET cleavage; inhibition, % at 10 µM; 360,000 compounds, 0.21% hits; AID 624204;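 active means inhibition at least 30% at 10 µM, raw YFP signal under a set limit, fluorescence ratio 0.5 to 1.5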;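 further: 0% = enzyme with DMSO and 100% = no enzyme wells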
Target sequence (Q9P0U3 419-644 limits assumed): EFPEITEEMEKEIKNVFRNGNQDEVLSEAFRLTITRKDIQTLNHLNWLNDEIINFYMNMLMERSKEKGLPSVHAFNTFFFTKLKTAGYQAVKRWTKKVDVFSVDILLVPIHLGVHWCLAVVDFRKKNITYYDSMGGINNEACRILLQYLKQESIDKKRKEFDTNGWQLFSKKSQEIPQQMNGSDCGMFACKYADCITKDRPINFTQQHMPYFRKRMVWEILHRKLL
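Test system: hSENP1 catalytic domain, recombinant; Amount: 20 pM final SENP1 enzyme; Medium: Tris pH 8 buffer plus EDTA, NaCl, BME, BSA, NP40, catalase; Schedule: 50 min enzyme reaction, room temperature, light-protected; Technique: FRET fluorescence in CFP and YFP emission channels; Controls: no-enzyme wells low, DMSO-plus-enzyme wells high control.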
SENP6 block – blocks the human protease SENP6. inhibition, % at 10 µM. Q9GZR1. Recombinant SENP6 catalytic domain, aminoluciferin luminescence. 330,000 compounds, 1.8% hits;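 active means inhibition above about 50% at the single tested dose, limit read from the data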;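 further: plate controls were DMSO wells with enzyme for no effect and DMSO wells lacking enzyme for full effect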
SENP8 inh conf – SENP8 (human) inhibition, single concentration confirmation. shares compounds with SENP8 block-1. purified SENP8, Nedd8-AMC/pro-Nedd8 cleavage fluorescence, 30 min. inhibition, % at 25 µM. 1,400 compounds, 15% hits. AID 624319; in the data active means inhibition mostly above about 39%, no sharp cut-off; inactive means mostly below about 34%
* hit, by the source's call; i = inactive; x = no result given. Sampled rows, rich in hits. Any-hit rate of the full collection: about 3.3%.

SMILES | SENP8 block-1 | CendR NRP1 mod | SENP8 block-2 | SENP7 block | SENP1 inh | SENP6 block | SENP8 inh conf
O=C1CC(=Nc2ccc([N+](=O)[O-])cc2)NN1c1c(Cl)cc(Cl)cc1Cl | 95* | 3 | x | x | 3 | x | 71*
CCCS(=O)(=O)NC(=O)C1(C)CCCN(C(=O)c2cc(F)ccc2C)C1 (configuration not stated) | 18 | -5 | x | x | 1 | x | x
COc1ccc(-c2[nH][nH]c(=O)c2NC(=O)c2ccc(C)cc2)cc1 | 45* | 4 | x | x | 2 | x | 14
CCOc1cccc(CNn2cnnc2)c1OCc1ccccc1Cl | 24 | 20 | 11 | 3 | 2 | 5 | x
Oc1ccc(Br)cc1-c1cc(-c2ccccc2Cl)[nH]n1 | 42* | 0 | -26 | -11 | 1 | -26 | 17
O=c1cc(-c2ccc([N+](=O)[O-])cc2)c2cc3c(cc2[nH]1)OCCO3 | 42* | -1 | 0 | -9 | 3 | 0 | 16
O=[N+]([O-])c1ccc2nc(CCCc3nc4ccc([N+](=O)[O-])cc4[nH]3)[nH]c2c1 | 6 | 3 | -2 | -7 | 3 | -9 | x
CCN1C(=S)SC(=O)C1=C1C=C(C)OC(C)=C1 | 48* | 55 | -20 | -4 | -61 | -14 | 6
CSCCC(C(=O)NC1CCCC1)n1c(C2CCCC2)nc2ccccc21 (configuration not stated) | -32 | 7 | x | x | -5 | x | x
Cc1nc(C)c(-c2ccccc2)c(=O)[nH]1 | 11 | -4 | -9 | 11 | 3 | -27 | x
CCOC(=O)c1sc(=S)n(-c2cc(OC)ccc2OC)c1N | 40* | -6 | -3 | 13 | 4 | -1 | 23
CC(C)(C)Nc1nc2cc([N+](=O)[O-])ccc2o1 | 16 | 12 | -2 | -2 | 1 | 6 | x
c1cc(-c2cccs2)nc(-c2cccs2)c1 | 13 | 6 | 3 | 0 | 3 | -6 | x
CCOc1cc(CNc2ccc(OC)cc2)cc(Br)c1OCC(=O)NC(C)(C)C | 47* | 3 | 8 | 2 | 1 | 8 | 24
CC(C)(C)OC(=O)NCCCC[C@H](NC(=O)c1[nH]cnc1C(=O)Nc1ccc(Cl)cc1)C(=O)OC(C)(C)C | -20 | -2 | -13 | 16 | 1 | -16 | x
CCCNC(=O)N1C[C@H](O)COC[C@H]2O[C@@H](CC(=O)N[C@@H]3CCN(Cc4ccccc4)C3)CC[C@@H]21 | 24 | -4 | x | x | 1 | x | x
CCCn1c(=C(C#N)C#N)s/c(=C2\C=Cc3ccccc3N2CC)c1=O | 52* | 7 | x | x | 15 | x | 10
COc1ccc(C(C(=O)NC2CCCC2)n2c(CSCCOc3ccccc3)nc3ccccc32)cc1 (configuration not stated) | 18 | -4 | x | x | 3 | x | x
CCCCOc1cc(NCc2ccccc2)c2ncn(C(C)C)c2c1 | 51* | 1 | 8 | 18 | 2 | -3 | 65*
O=C(N/N=C/c1cccc([N+](=O)[O-])c1)c1nc2ccccc2c(=O)[nH]1 | 16 | 2 | 7 | 5 | 0 | -4 | x
COc1ccccc1-c1cnc(C(O)c2ccc(C)cc2C)[nH]1 (configuration not stated) | 8 | 18 | x | x | 0 | x | x
O=[N+]([O-])c1cc(Cl)ccc1NCCNS(=O)(=O)c1ccccc1 | 43* | -77 | 7 | 0 | 8 | 5 | 17
c1ccc(/N=C2\N=C(Nc3ccccn3)c3ccccc32)nc1 | 42* | -9 | 7 | 6 | 3 | 29 | 8
CCC(CO)Oc1cc(NCc2ccc(O)cc2)c2ncn(C(C)C)c2c1 (configuration not stated) | 16 | -2 | 4 | 8 | 0 | 14 | x
CC(=O)Oc1ccc2c(c1)CCC1C2CCC2(C)C(OC(C)=O)CCC12 (configuration not stated) | 47* | 5 | x | x | 1 | x | 6
SMILES | SENP8 block-1 | CendR NRP1 mod | SENP8 block-2 | SENP7 block | SENP1 inh | SENP6 block | SENP8 inh conf
COc1ccc(C(C)(C)C)cc1NC(=O)c1c(C)noc1C | 9 | 10 | 0 | 3 | -2 | -3 | x
CC1(C)[N+]([O-])=C2C(=[N+]([O-])C1(C)C)c1ccccc1/C2=N\O | 48* | -3 | -4 | -6 | 1 | -20 | 17
COc1ccc(/C=C/C(=O)Nc2ccc(C)c(S(=O)(=O)N3CCOCC3)c2)cc1 | -44 | -5 | 11 | 2 | 8 | 14 | x
CO/N=C(/c1nonc1N)N1CCN(c2ccc([N+](=O)[O-])cc2)CC1 | 41* | 3 | 2 | 5 | -4 | -3 | 0
COc1ccc(C(C)=O)c(Oc2nc(CN3CCOCC3)nc3scc(-c4cccs4)c23)c1 | 8 | -35 | -5 | -5 | 0 | -6 | x
Cc1ccc(NC(=O)CCC(=O)N/N=C/c2ccc([N+](=O)[O-])o2)cc1C | 63* | 9 | 1 | 9 | -1 | -2 | 12
COC(=O)CCC(=O)OC1(C)C(=O)C=C2C=C3CCCN3C=C2C1=O (configuration not stated) | 53* | 41* | 6 | 3 | -15 | 11 | 47*
Cc1cc(C(=O)N/N=C/c2cccnc2)c(C)o1 | 41* | 14 | 1 | 6 | 0 | -8 | 12
Cc1ccc(C2=C(O)c3ccccc3C(=O)C2=O)cc1 | 10 | 7 | -7 | -2 | -3 | 11 | x
O=C(c1ccccc1)[C@@H]1[C@@H](C(=O)c2ccc(F)cc2)[C@@]2(C(=O)Nc3ccccc32)[C@H]2c3ccccc3C=CN12 | 54* | -19 | 28 | 13 | 9 | 64* | 66*
COc1ccc(NC2CS(=O)(=O)CC2NCc2ccccc2)cc1 (configuration not stated) | 40* | -4 | -3 | 3 | -2 | 7 | 15
COn1c(-c2ccc(Cl)cc2)nc2ccc(Cl)cc21 | 6 | -9 | -11 | 1 | 1 | -2 | x
N#CC1(CCCN2CCCCC2)c2ccccc2CCc2ccccc21 | 41* | 4 | 0 | 2 | 0 | -11 | 23
Nc1cccc2nsnc12 | 48* | -10 | 11 | 24 | 11 | 40 | 13
COCCCNc1ccn2nc(-c3ccc(Cl)cc3)cc2n1 | i | 8 | x | x | -5 | x | x
CC(C)C(NC=C1C(=O)OC(C)(C)OC1=O)C(=O)O (configuration not stated) | 22 | -3 | -3 | 11 | 1 | 11 | x
CC1(C(=O)NCc2ccccc2)CN(S(C)(=O)=O)CC(=O)N1CCc1ccc(O)cc1 (configuration not stated) | 12 | 3 | x | x | -3 | x | x
COc1cccc(CNC(=O)[C@@H]2CCCN2)c1 | 9 | 10 | x | x | -1 | x | x
COc1ccc2occ(C(=O)c3ccccc3)c2c1 | 4 | 0 | 27 | 19 | 2 | -18 | x
COC(=O)C[C@H]1C[C@H]2c3cc(NC(=O)Nc4ccc(F)cc4)ccc3O[C@H]2[C@@H](CO)O1 | 4 | -1 | x | x | -1 | x | x
